Assay results from ChEMBL document CHEMBL1287789, “4-deoxy-4-fluoro-xyloside derivatives as inhibitors of glycosaminoglycan biosynthesis” (Bioorg Med Chem Lett, 2010).
Active and inactive are the calls of the source. No cut-off for these calls is given here.

Columns and labels:
[1] = Cytotoxicity against BLMVEC assessed as cell viability at <=300 uM after 24 hrs by celltiter blue assay; design: species or system Bos taurus; details: cattle
In short: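 Bovine lung microvascular endothelial cells seeded at 2.5 × 10⁴ cells/well in duplicate, Ham's F-12 with 10% FBS. Exposed to DMSO (control) or compound at 0.1, 0.3 and 1.0 mM for 24 h at 37 °C; 3% H₂O₂ as control. CellTiter-Blue added for 2 h, stopped with 3% SDS, fluorescence read at ex 560/em 590 nm.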

Bos taurus [2] = species on record: Bos taurus; assay: Inhibition of glycosaminoglycan biosynthesis in BLMVEC assessed as [3H]glucosamine incorporation at 300 uM after 24 hrs by liquid scintillation counting; type: functional
In short: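 Cells seeded at 2 × 10⁵/well and grown 24 h at 37 °C, then switched to DMEM with 1 mM glucose and 10% dialyzed FBS. Treated 24 h with 300 µM compound (from 30 mM DMSO stock) or DMSO alone, with ³H-glucosamine. Pronase digest overnight at 37 °C; GAGs bound to DEAE-Sepharose, washed at pH 6.0 with 0.1 M NaCl, eluted with 1 M NaCl; eluate radioactivity by scintillation counting.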

Bos taurus [3] = species on record: Bos taurus; assay: Inhibition of glycosaminoglycan biosynthesis in BLMVEC assessed as [3H]-labeled-GAG chains by anion exchange chromatography; type: functional; details: dose or concentration not given here
In short: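 ³H-glucosamine-labelled GAG chains from cells given 300 µM compound or DMSO for 24 h were run on DEAE-HPLC. Elution over 80 min with a 0.2–1 M NaCl linear gradient, monitored by an in-line radiometric detector; heparan sulfate and chondroitin sulfate resolved as separate peaks between 20 and 50 min.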

SMILES	Activity [1]	inhibition (Bos taurus [2])	inhibition (Bos taurus [3]) [%]
O[C@@H]1[C@@H](O)[C@@H](n2cc(COc3ccc(F)cc3)nn2)OC[C@H]1F	Non-toxic	Active	–
O=[N+]([O-])c1ccc(OCc2cn([C@H]3OC[C@@H](F)[C@H](O)[C@H]3O)nn2)cc1	Non-toxic	80%	80
O=[N+]([O-])c1ccc(OCc2cn([C@@H]3OC[C@@H](F)[C@H](O)[C@H]3O)nn2)cc1	Non-toxic	80%	80
O[C@@H]1[C@@H](O)[C@@H](n2cc(-c3ccc4ccccc4c3)nn2)OC[C@H]1F	Non-toxic	Active	–
O[C@@H]1[C@@H](O)[C@H](n2cc(COCc3ccc4ccccc4c3)nn2)OC[C@H]1F	Non-toxic	inactive	–
O[C@@H]1[C@@H](O)[C@H](n2cc(COc3ccc(F)cc3)nn2)OC[C@H]1F	Non-toxic	Active	–
O[C@@H]1[C@@H](O)[C@@H](n2cc(COCc3ccc4ccccc4c3)nn2)OC[C@H]1F	Non-toxic	Active	–
